The source of these data is article PMC7932028 (European journal of medicinal chemistry, 2020).

One may read the MIC as the lowest concentration that inhibits growth of the organism.

Each structure is given as a SMILES string. Values after ≈ are worked out from the molar mass of the structure shown.

For this experiment, the system named is S. aureus strain 29213. The experiment is described as follows: Whole cell growth inhibition. Type of experiment: cell-based. Conditions: Staphylococcus aureus, 29213, 18 h, read-out: MIC (whole cell growth inhibition). The procedure, abridged: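 Racemic test compounds were assayed against CLSI-standardized S. aureus cultures. Growth was scored by turbidity at 600 nm and by visual inspection. The MIC was taken as the lowest concentration with no growth after 18 h incubation. There were n = 2 independent assays, each with duplicate technical replicates, and values are given with SEM.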
Turning to `CCCC1c2cc(C)c(C)cc2C=NN1C(=O)/C=C/c1cc(Cc2cnc(N)nc2N)cc(OC)c1OC` (racemic) [13b, (±)-(E)-3-(5-((2,4-Diaminopyrimidin-5-yl)methyl)-2,3-dimethoxyphenyl)-1-(6,7-dimethyl-1-propylphthalazin-2(1H)-yl) prop-2-en-1-one], the MIC fell in the range of 0.5 to 1 mg/L (≈ 0.972 to 1.94 µM).

For `COc1cc(Cc2cnc(N)nc2N)cc(/C=C/C(=O)N2N=Cc3ccccc3C2c2ccc(C)cc2)c1OC` (stereo not drawn) [11j], the MIC was in the range of 0.046 to 0.187 mg/L (≈ 0.086 to 0.35 µM).

With `CCCC1c2ccccc2C=NN1C(=O)/C=C/c1cc(Cc2cnc(N)nc2N)cc(OC)c1OC` (stereo not drawn) [11a], the MIC was in the range of 0.0625 to 0.25 mg/L (≈ 0.128 to 0.514 µM).
